These results are taken from ChEMBL document CHEMBL1126582, “Symmetry-based inhibitors of HIV protease. Structure-activity studies of acylated 2,4-diamino-1,5-diphenyl-3-hydroxypentane and 2,5-diamino-1,6-diphenylhexane-3,4-diol” (J Med Chem, 1993).

Converted amounts (≈) assume the structure as drawn.

Data set [1] is described as follows: Estimated solubility (buffer pH 7.4). It counts as ADME. To be noted: read-out: S. Summed up:
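Solubility was estimated in pH 7.4 phosphate buffer.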

Data set [2] relates to MT4. Description: In vitro for cytotoxicity in MT-4 lymphocytes in the absence of HIV infection. It is filed as functional. Particulars: Homo sapiens. In short, it runs like this: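 Uninfected MT-4 lymphocytes were cultured with compound. CC50 is the concentration at which 50% of cells remain viable.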
Data set [3] has as its system Human immunodeficiency virus 1. Description: In vitro for inhibition of cytopathic effect of HIV-1 3B in MT-4 lymphocytes. It counts as functional, organism-based. In short, it runs like this: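 MT-4 lymphocytes were infected with HIV-1 3B at an MOI of either 0.001 or 0.032 tissue culture infective dose per cell. EC50 is the concentration preventing 50% of viral cytopathic effect, from a single triplicate assay. No effect means no activity up to 100 μM or up to the cytotoxic concentration.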

In data set [4] the target is Human immunodeficiency virus type 1 protease (Human immunodeficiency virus 1, UniProt Q72874). Description: Inhibition of purified recombinant HIV-1 protease in a fluorogenic assay. In short, it runs like this: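 Purified recombinant HIV-1 protease, with cleavage of the fluorogenic substrate DABCYL-[…]-Pro-Ile-Val-Gln-EDANS as read-out. Value is the inhibitor concentration giving 50% inhibition of protease activity.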

What is called CC50 is the concentration at which the toxic effect on the cells reaches its halfway point. Lower therefore signals greater toxicity to the cells. A word on the EC50: it is the concentration giving half of the maximal effect. As usually defined, the IC50 is the concentration that gives 50% inhibition. In the case of `CC(C)[C@H](NC(=O)OCc1ccncc1)C(=O)N[C@@H](Cc1ccccc1)[C@H](O)[C@H](O)[C@H](Cc1ccccc1)NC(=O)[C@H](NC(=O)OCc1ccncc1)C(C)C`, the solubility in data set [1] was 0.62 µg/mL (≈ 0.806 µM). For the same compound, in data set [2], the CC50 is greater than 100000 nM. In addition, the EC50 in data set [3] was determined as 600 nM. The IC50 in data set [4] was 2.3 nM.
With `CC(C)[C@H](NC(=O)OCc1ccccn1)C(=O)N[C@@H](Cc1ccccc1)[C@@H](O)[C@H](Cc1ccccc1)NC(=O)[C@H](NC(=O)OCc1ccccc1)C(C)C`, the solubility in data set [1] was 0.6 µg/mL (≈ 0.813 µM). In data set [2], this compound registered a CC50 greater than 100000 nM. Moreover, the EC50 in data set [3] was 2200 nM. The IC50 in data set [4] worked out at 3 nM.
`CC(C)[C@H](NC(=O)OCc1ccccc1)C(=O)N[C@@H](Cc1ccccc1)[C@H](O)[C@H](O)[C@H](Cc1ccccc1)NC(=O)[C@H](NC(=O)OCc1ccccc1)C(C)C` displayed a cytotoxic concentration (CC50) in data set [2] greater than 100000 nM. Further, the EC50 in data set [3] is 70 nM. The IC50 in data set [4] was less than 1 nM.
For the compound `CC(C)[C@H](NC(=O)OCC1CCCCN1C)C(=O)N[C@@H](Cc1ccccc1)[C@@H](O)[C@H](Cc1ccccc1)NC(=O)[C@H](NC(=O)OCc1ccccc1)C(C)C` (stereo partly drawn), in data set [1], the solubility is 19 µg/mL (≈ 25.1 µM). The IC50 in data set [4] came out at 63 nM.
For `CC(C)[C@H](NC(=O)N(C)Cc1ccccn1)C(=O)N[C@@H](Cc1ccccc1)[C@H](O)[C@@H](O)[C@H](Cc1ccccc1)NC(=O)[C@H](NC(=O)N(C)Cc1cccnc1)C(C)C`, the solubility in data set [1] was 420 µg/mL (≈ 528 µM). The same compound came in with a CC50 in data set [2] greater than 100000 nM. The compound further registered an EC50 in data set [3] of 480 nM. In addition, the IC50 in data set [4] was less than 1 nM.
Taken in the same sequence, the figures for `CC(C)[C@H](NC(=O)/C=C/c1cccnc1)C(=O)N[C@@H](Cc1ccccc1)[C@@H](O)[C@@H](O)[C@H](Cc1ccccc1)NC(=O)[C@H](NC(=O)/C=C/c1cccnc1)C(C)C` were 23 µg/mL (≈ 30.2 µM), greater than 100000 nM, 6200 nM and 5.3 nM.
Taken in the same sequence, the figures for `CC(C)[C@H](NC(=O)N(C)Cc1ccccn1)C(=O)N[C@@H](Cc1ccccc1)[C@@H](O)[C@H](O)[C@H](Cc1ccccc1)NC(=O)[C@H](NC(=O)N(C)Cc1ccccn1)C(C)C` were 197 µg/mL (≈ 248 µM), greater than 100000 nM, 270 nM and less than 1 nM.
Taken in the same sequence, the figures for `CC(C)[C@H](NC(=O)N(C)Cc1nc2ccccc2[nH]1)C(=O)N[C@@H](Cc1ccccc1)[C@H](O)[C@H](O)[C@H](Cc1ccccc1)NC(=O)[C@H](NC(=O)N(C)Cc1nc2ccccc2[nH]1)C(C)C` were 18 µg/mL (≈ 20.6 µM), 31000 nM, 1900 nM and less than 1 nM.
For `CC(C)[C@H](NC(=O)CN1CCOCC1)C(=O)N[C@@H](Cc1ccccc1)[C@@H](O)[C@@H](O)[C@H](Cc1ccccc1)NC(=O)[C@H](NC(=O)CN1CCOCC1)C(C)C`, the IC50 in data set [4] came out at 7.5 nM.
`CC(C)[C@H](NC(=O)OCc1ccccn1)C(=O)N[C@@H](Cc1ccccc1)[C@@H](O)[C@@H](O)[C@H](Cc1ccccc1)NC(=O)[C@H](NC(=O)OCc1ccccn1)C(C)C`: the solubility in data set [1] is 5.4 µg/mL (≈ 7.02 µM). The compound also showed a CC50 in data set [2] greater than 100000 nM. In data set [3], this compound returned an EC50 of 450 nM. Also, the IC50 in data set [4] was less than 1 nM.
Taken in the same sequence, the figures for `CC(C)[C@H](NC(=O)OCc1ccccn1)C(=O)N[C@@H](Cc1ccccc1)[C@H](O)[C@H](O)[C@H](Cc1ccccc1)NC(=O)[C@H](NC(=O)OCc1ccccn1)C(C)C` were 0.21 µg/mL (≈ 0.273 µM), greater than 100000 nM, 230 nM and less than 1 nM.
`CC(C)[C@H](NC(=O)c1cc2ccccc2[nH]1)C(=O)N[C@@H](Cc1ccccc1)[C@@H](O)[C@@H](O)[C@H](Cc1ccccc1)NC(=O)[C@H](NC(=O)c1cc2ccccc2[nH]1)C(C)C` displayed a CC50 in data set [2] of 49000 nM. In addition, the EC50 in data set [3] is 70 nM. For the same compound, the IC50 in data set [4] was less than 1 nM.
Regarding `CC(C)[C@H](NC(=O)N(C)Cc1nc2ccccc2[nH]1)C(=O)N[C@@H](Cc1ccccc1)[C@@H](O)[C@H](O)[C@H](Cc1ccccc1)NC(=O)[C@H](NC(=O)N(C)Cc1nc2ccccc2[nH]1)C(C)C`, the solubility in data set [1] was 6.6 µg/mL (≈ 7.56 µM). This compound also yielded a CC50 in data set [2] of 27000 nM. In addition, in data set [3], the EC50 worked out at 1700 nM. In addition, in data set [4], the IC50 was less than 1 nM.
The corresponding values for `CC(C)[C@H](NC(=O)N(C)Cc1ccccn1)C(=O)N[C@@H](Cc1ccccc1)[C@H](O)[C@H](O)[C@H](Cc1ccccc1)NC(=O)[C@H](NC(=O)N(C)Cc1ccccn1)C(C)C` are 3.6 µg/mL (≈ 4.53 µM), greater than 100000 nM, 170 nM and less than 1 nM.
Taken in the same sequence, the figures for `CC(C)[C@H](NC(=O)/C=C/c1ccccn1)C(=O)N[C@@H](Cc1ccccc1)[C@@H](O)[C@@H](O)[C@H](Cc1ccccc1)NC(=O)[C@H](NC(=O)/C=C/c1ccccn1)C(C)C` were 6.8 µg/mL (≈ 8.94 µM), greater than 100000 nM, 1100 nM and less than 1 nM.
Take `CC(C)[C@H](NC(=O)NCc1ccccn1)C(=O)N[C@@H](Cc1ccccc1)C(O)[C@H](Cc1ccccc1)NC(=O)[C@H](NC(=O)NCc1ccccn1)C(C)C` (stereo partly drawn): in data set [1], the solubility was 53 µg/mL (≈ 71.9 µM). This compound also displayed a CC50 in data set [2] greater than 100000 nM. For the same compound, in data set [3], it took 6100 nM to reach a half-maximal effect (EC50). Further, the IC50 in data set [4] was 10 nM.
Turning to `CC(C)[C@H](NC(=O)N(C)Cc1ccccn1)C(=O)N[C@@H](Cc1ccccc1)[C@H](O)[C@@H](O)[C@H](Cc1ccccc1)NC(=O)[C@H](NC(=O)N(C)Cc1nccs1)C(C)C`, the solubility in data set [1] was 10.9 µg/mL (≈ 13.6 µM). This compound gave a CC50 in data set [2] greater than 100000 nM. A half-maximal effect in data set [3] (EC50) was put at 220 nM. Moreover, in data set [4], the IC50 was less than 1 nM.
The corresponding values for `CC(C)[C@H](NC(=O)OCc1ccccc1)C(=O)N[C@@H](Cc1ccccc1)[C@@H](O)[C@@H](O)[C@H](Cc1ccccc1)NC(=O)[C@H](NC(=O)OCc1ccccc1)C(C)C` are less than 0.03 µg/mL, greater than 100000 nM, 110 nM and less than 1 nM.
In data set [2], `CC(C)[C@H](NC(=O)c1cc2ccccc2[nH]1)C(=O)N[C@@H](Cc1ccccc1)C(O)[C@H](Cc1ccccc1)NC(=O)[C@H](NC(=O)c1cc2ccccc2[nH]1)C(C)C` (stereo partly drawn) gave a CC50 of 58000 nM. The compound further registered an EC50 in data set [3] of 8900 nM. In data set [4], the IC50 worked out at 1.2 nM.
As for `CC(C)[C@H](NC(=O)OCc1cccnc1)C(=O)N[C@@H](Cc1ccccc1)[C@@H](O)[C@@H](O)[C@H](Cc1ccccc1)NC(=O)[C@H](NC(=O)OCc1cccnc1)C(C)C`, the solubility in data set [1] was 31 µg/mL (≈ 40.3 µM). The CC50 in data set [2] is greater than 100000 nM. In data set [3], the concentration giving a half-maximal response (EC50) worked out at 440 nM. Besides, in data set [4], the IC50 was less than 1 nM.
Take `CC(C)[C@H](NC(=O)OCc1cccnc1)C(=O)N[C@@H](Cc1ccccc1)[C@@H](O)[C@H](O)[C@H](Cc1ccccc1)NC(=O)[C@H](NC(=O)OCc1cccnc1)C(C)C`: in data set [1], the solubility is 0.5 µg/mL (≈ 0.65 µM). Also, the IC50 in data set [4] was less than 1 nM.
As to `CC(C)[C@H](NC(=O)N(C)CCc1ccccn1)C(=O)N[C@@H](Cc1ccccc1)[C@@H](O)[C@H](O)[C@H](Cc1ccccc1)NC(=O)[C@H](NC(=O)N(C)CCc1ccccn1)C(C)C`, the solubility in data set [1] is 66 µg/mL (≈ 80.2 µM). The compound also registered a CC50 in data set [2] of 61000 nM. This compound yielded an EC50 in data set [3] of 4200 nM. Further, in data set [4], the IC50 came to 5.2 nM.
On to `CC(C)[C@H](NC(=O)OCc1cccnc1)C(=O)N[C@@H](Cc1ccccc1)[C@H](O)[C@H](O)[C@H](Cc1ccccc1)NC(=O)[C@H](NC(=O)OCc1cccnc1)C(C)C`, for which, in data set [1], the solubility was 0.41 µg/mL (≈ 0.533 µM). In addition, the IC50 in data set [4] is less than 1 nM.
The corresponding values for `CC(C)[C@H](NC(=O)OCCN1CCOCC1)C(=O)N[C@@H](Cc1ccccc1)C(O)[C@H](Cc1ccccc1)NC(=O)[C@H](NC(=O)OCCN1CCOCC1)C(C)C` (stereo partly drawn) are 273 µg/mL (≈ 349 µM) and 180 nM.
For the compound `CC(C)[C@H](NC(=O)N(C)Cc1cccnc1)C(=O)N[C@@H](Cc1ccccc1)[C@@H](O)[C@@H](O)[C@H](Cc1ccccc1)NC(=O)[C@H](NC(=O)N(C)Cc1cccnc1)C(C)C`, the solubility in data set [1] is 338 µg/mL (≈ 425 µM). Besides, the CC50 in data set [2] is greater than 100000 nM. Besides, the response in data set [3] was half-maximal at 5700 nM (EC50). In data set [4], the IC50 came to 1.6 nM.
In the case of `CC(C)[C@H](NC(=O)N(C)Cc1nc2ccccc2[nH]1)C(=O)N[C@@H](Cc1ccccc1)[C@@H](O)[C@@H](O)[C@H](Cc1ccccc1)NC(=O)[C@H](NC(=O)N(C)Cc1nc2ccccc2[nH]1)C(C)C`, in data set [1], the solubility was 12 µg/mL (≈ 13.7 µM). In data set [2], this compound returned a CC50 of 55000 nM. The EC50 in data set [3] turned out to be 5000 nM. In data set [4], the IC50 was less than 1 nM.
Taken in the same sequence, the figures for `CC(C)[C@H](NC(=O)N(C)Cc1cccnc1)C(=O)N[C@@H](Cc1ccccc1)[C@@H](O)[C@H](O)[C@H](Cc1ccccc1)NC(=O)[C@H](NC(=O)N(C)Cc1cccnc1)C(C)C` were 153 µg/mL (≈ 192 µM), greater than 100000 nM, 1700 nM and less than 1 nM.
With `CC(C)[C@H](NC(=O)OCc1ccccc1)C(=O)N[C@@H](Cc1ccccc1)[C@@H](O)[C@H](Cc1ccccc1)NC(=O)[C@H](NC(=O)OCc1ccccc1)C(C)C`, in data set [1], the solubility was greater than 0.03 µg/mL. In data set [2], this compound registered a CC50 greater than 100000 nM.
With `CC(C)[C@H](NC(=O)N(C)Cc1nccs1)C(=O)N[C@@H](Cc1ccccc1)[C@@H](O)[C@@H](O)[C@H](Cc1ccccc1)NC(=O)[C@H](NC(=O)N(C)Cc1nccs1)C(C)C`, in data set [1], the solubility is 137 µg/mL (≈ 170 µM). The compound further came in with a CC50 in data set [2] greater than 100000 nM. This compound registered an EC50 in data set [3] of 1700 nM. Also, the IC50 in data set [4] amounted to 1 nM.
Regarding `CC(C)[C@H](NC(=O)OCc1ccccc1)C(=O)N[C@@H](Cc1ccccc1)[C@@H](O)[C@H](O)[C@H](Cc1ccccc1)NC(=O)[C@H](NC(=O)OCc1ccccc1)C(C)C`, the CC50 in data set [2] is greater than 100000 nM. Also, the EC50 in data set [3] stood at 90 nM. Moreover, the IC50 in data set [4] was less than 1 nM.
